What was measured:
Conditions in all cases: stereoisomer not certain
OR4D6 (Homo sapiens) = OR4D6 (Homo sapiens) (UniProt Q8NGJ1)
Procedure, shortened: (§1)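 Assay methods differ from source to source, frequently being transient luciferase assays in mammalian cell lines. For each receptor–molecule pair, the label responsive (active) applies when the original authors judged the measured signal statistically different from baseline, and non-responsive (inactive) applies otherwise.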

OR4D6 = system: OR4D6
Procedure, shortened: as §1

OR4D9 (Homo sapiens) = OR4D9 (Homo sapiens) (UniProt Q8NGE8)
Procedure, shortened: as §1

OR4E2 (Homo sapiens) = OR4E2 (Homo sapiens) (UniProt Q8NGC2)
Procedure, shortened: as §1

OR4E2 A119T = system: OR4E2 A119T
Procedure, shortened: as §1

OR4E2 = system: OR4E2
Procedure, shortened: as §1

OR4F15 (Homo sapiens) = OR4F15 (Homo sapiens) (UniProt Q8NGB8)
Procedure, shortened: as §1

OR4F17 (Homo sapiens) = OR4F17 (Homo sapiens) (UniProt Q8NGA8)
Procedure, shortened: as §1

OR4F21 (Homo sapiens) = OR4F21 (Homo sapiens) (UniProt O95013)
Procedure, shortened: as §1

OR4E1 (Homo sapiens) = OR4E1 (Homo sapiens) (UniProt P0C645)
Procedure, shortened: as §1

Measured: odorant receptor agonist call

Chain of OR4E2 (Homo sapiens) (Q8NGC2 whole entry): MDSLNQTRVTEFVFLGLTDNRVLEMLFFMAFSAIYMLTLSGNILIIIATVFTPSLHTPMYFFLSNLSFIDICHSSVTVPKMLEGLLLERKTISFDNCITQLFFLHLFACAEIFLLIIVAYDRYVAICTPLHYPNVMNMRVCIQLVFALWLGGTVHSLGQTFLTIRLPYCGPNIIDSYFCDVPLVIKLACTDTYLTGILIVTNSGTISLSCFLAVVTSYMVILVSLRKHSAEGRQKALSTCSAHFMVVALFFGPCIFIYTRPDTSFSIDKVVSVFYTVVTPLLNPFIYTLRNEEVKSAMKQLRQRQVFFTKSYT
Chain of OR4D6 (Homo sapiens) (Q8NGJ1 whole entry): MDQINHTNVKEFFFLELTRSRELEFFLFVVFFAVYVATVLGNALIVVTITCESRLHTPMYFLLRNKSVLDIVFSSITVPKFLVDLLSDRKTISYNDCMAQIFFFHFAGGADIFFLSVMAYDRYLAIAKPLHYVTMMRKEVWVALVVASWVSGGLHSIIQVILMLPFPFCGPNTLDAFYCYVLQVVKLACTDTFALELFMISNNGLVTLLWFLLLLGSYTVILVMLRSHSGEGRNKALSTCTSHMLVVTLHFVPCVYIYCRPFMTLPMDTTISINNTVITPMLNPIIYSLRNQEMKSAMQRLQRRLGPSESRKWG
Chain of OR4D9 (Homo sapiens) (Q8NGE8 whole entry): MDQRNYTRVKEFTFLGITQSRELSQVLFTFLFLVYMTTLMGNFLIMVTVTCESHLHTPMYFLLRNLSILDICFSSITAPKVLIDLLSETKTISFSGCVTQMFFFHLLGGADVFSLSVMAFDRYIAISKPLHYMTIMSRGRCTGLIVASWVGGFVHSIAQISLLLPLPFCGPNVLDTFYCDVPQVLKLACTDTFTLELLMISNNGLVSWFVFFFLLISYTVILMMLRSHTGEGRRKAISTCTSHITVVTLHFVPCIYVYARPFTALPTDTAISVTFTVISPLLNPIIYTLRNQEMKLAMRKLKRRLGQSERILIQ
Chain of OR4F15 (Homo sapiens) (Q8NGB8 whole entry): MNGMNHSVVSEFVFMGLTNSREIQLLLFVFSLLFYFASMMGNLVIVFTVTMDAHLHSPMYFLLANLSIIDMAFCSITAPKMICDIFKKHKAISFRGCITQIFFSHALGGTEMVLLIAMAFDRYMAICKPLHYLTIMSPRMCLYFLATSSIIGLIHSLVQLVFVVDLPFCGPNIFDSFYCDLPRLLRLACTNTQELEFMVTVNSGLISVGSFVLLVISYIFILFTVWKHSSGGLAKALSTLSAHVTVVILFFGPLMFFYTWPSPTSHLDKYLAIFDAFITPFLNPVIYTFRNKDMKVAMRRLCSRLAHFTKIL
Chain of OR4F17 (Homo sapiens) (Q8NGA8 whole entry): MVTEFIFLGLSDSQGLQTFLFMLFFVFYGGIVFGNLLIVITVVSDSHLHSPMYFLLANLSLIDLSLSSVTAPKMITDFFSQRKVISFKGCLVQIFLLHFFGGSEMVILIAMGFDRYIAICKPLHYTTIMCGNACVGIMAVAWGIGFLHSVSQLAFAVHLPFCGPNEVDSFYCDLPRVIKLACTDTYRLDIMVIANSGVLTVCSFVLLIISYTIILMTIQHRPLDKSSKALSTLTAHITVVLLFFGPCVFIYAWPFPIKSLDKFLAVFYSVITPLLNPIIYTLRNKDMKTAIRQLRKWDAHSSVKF
Chain of OR4F21 (Homo sapiens) (O95013 whole entry): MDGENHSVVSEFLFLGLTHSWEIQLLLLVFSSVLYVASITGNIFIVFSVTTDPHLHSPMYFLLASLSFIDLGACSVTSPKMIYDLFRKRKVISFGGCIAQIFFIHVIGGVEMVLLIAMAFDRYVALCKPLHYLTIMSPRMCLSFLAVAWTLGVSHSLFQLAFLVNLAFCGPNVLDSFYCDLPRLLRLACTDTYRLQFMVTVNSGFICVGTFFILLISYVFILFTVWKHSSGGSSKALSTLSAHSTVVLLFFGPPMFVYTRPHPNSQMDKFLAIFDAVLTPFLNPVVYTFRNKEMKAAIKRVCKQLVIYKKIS
Chain of OR4E2 A119T (as listed by the source, stated change not applied): as the sequence (Q8NGC2 whole entry) above, with V118M, A119T, Q234R counted along it
Chain of OR4D6 (as listed by the source): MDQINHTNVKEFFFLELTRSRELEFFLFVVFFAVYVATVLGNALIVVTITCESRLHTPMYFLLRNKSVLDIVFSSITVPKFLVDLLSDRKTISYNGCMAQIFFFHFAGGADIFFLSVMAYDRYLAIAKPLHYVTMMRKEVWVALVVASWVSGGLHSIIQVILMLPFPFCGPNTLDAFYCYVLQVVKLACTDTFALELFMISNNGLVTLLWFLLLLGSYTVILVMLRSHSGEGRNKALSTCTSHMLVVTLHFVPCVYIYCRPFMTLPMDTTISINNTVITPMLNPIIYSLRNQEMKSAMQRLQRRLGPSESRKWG
Chain of OR4E2 (as listed by the source): as the sequence (Q8NGC2 whole entry) above, with V118M, Q234R counted along it
Chain of OR4E1 (Homo sapiens) (P0C645 whole entry): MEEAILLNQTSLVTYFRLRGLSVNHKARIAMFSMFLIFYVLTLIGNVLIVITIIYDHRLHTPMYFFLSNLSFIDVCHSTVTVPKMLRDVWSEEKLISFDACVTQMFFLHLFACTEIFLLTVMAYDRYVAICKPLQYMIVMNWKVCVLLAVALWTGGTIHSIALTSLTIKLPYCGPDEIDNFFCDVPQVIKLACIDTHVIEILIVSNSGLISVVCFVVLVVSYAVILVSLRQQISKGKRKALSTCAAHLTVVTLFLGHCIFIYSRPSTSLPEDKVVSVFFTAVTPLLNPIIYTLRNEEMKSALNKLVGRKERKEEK

C=CCOC(=O)Cc1ccccc1
not listed: OR4E1 (Homo sapiens)
inactive: all other assays above

Cc1c([N+](=O)[O-])c(C)c([N+](=O)[O-])c(C(C)(C)C)c1[N+](=O)[O-]
not listed: OR4D6 | OR4E2 A119T | OR4E2
inactive: all other assays above

Source: the M2OR odorant receptor database
